Results collected from several papers.
Compare with care: the assays were run in different laboratories.
Target: Ephrin type-A receptor 5 (EPHA5, Homo sapiens, UniProt P54756)

With `COc1cc(-c2cn(C3CCc4c(F)cccc4N(CC(F)(F)F)C3=O)nn2)ccc1-n1cnc(C)c1` (stereo not shown) the remaining binding was 100% (cell-free assay, competition with immobilised ligand; 1 µM).
With `O=C1NC(=O)c2cc(Nc3ccc(F)cc3)c(Nc3ccc(F)cc3)cc21` the remaining signal was 95.4% (cell-free assay; 0.5 µM).
With `CCOCCn1cc(C(=O)Nc2ccc(-n3nc(-c4cccnc4)cc3C(F)(F)F)cn2)ccc1=O` the remaining binding was 100% (cell-free assay, competition with immobilised ligand; 1 µM).
`COc1cc(Cl)c(C(=O)N[C@@H](CN[C@H]2CC[C@@H](N)CC2)Cc2ccc(C#N)cc2)cc1-c1ccc(CN[C@H](C)c2ccc(C)cc2)o1` has a remaining activity of 90% (enzyme activity, inhibitor; 1 µM).
The inhibition of `COc1cc2ncnc(Nc3ccc(Oc4ccccc4)c(C)c3C)c2cc1OC` is reported as 1% (enzyme activity, inhibitor; 1 µM).
For `C[C@@H]1CN(c2cc(-c3nn(C)c4ccc(OC5(C)CC5)cc34)ncn2)C[C@H](C)O1`, the remaining binding was 100% (cell-free assay, competition with immobilised ligand; 1 µM).
`Cc1ccc(Nc2nccc(N(C)c3ccc4c(C)n(C)nc4c3)n2)cc1S(N)(=O)=O` gave an inhibition of 6% (enzyme activity, inhibitor; 0.3 µM).
With `Cc1sc(C(=O)NC2COC2)cc1-n1cc(NC(=O)Nc2c(F)cccc2Cl)cn1` the remaining activity was 106% (enzyme activity, inhibitor; 10 µM).
For `CCN(CC)CCNC(=O)c1c(C)[nH]c(/C=C2\C(=O)Nc3ccc(F)cc32)c1C`, the inhibition was 58% (enzyme activity, inhibitor; 10 µM).
`Nc1ncnc2occ(-c3ccc(NC(=O)Nc4cc(C(F)(F)F)ccc4F)cc3)c12` gave a remaining signal of 0.05% (cell-free assay; 20 µM).
`FC(F)(F)c1ccc2c(c1)nc(-c1cccnc1)n2C1CC1` has a remaining binding of 96% (cell-free assay, competition with immobilised ligand; 1 µM).
For `COc1cc2c(N3CCN(C(=O)Nc4ccc(OC(C)C)cc4)CC3)ncnc2cc1OCCCN1CCCCC1`, the remaining signal was 104% (cell-free assay; 0.5 µM).
`COc1cc(-c2cc(-c3ccc(N4CCNCC4)cc3)cnc2C)cc(OC)c1OC` has an inhibition of 5% (enzyme activity, inhibitor; 0.1 µM).
For `CC(=O)N1CCC(c2ccc(C(=O)NC3=NCCN3)cc2C(F)(F)F)CC1`, the remaining binding was 100% (cell-free assay, competition with immobilised ligand; 1 µM).
`CC(C)(C)c1nc(-c2cccc(NS(=O)(=O)c3c(F)cccc3F)c2F)c(-c2ccnc(N)n2)s1` gave a remaining activity of 116% (enzyme activity, inhibitor, radiometric; 1 µM).
`C=CC(=O)Nc1cc(Nc2nccc(Nc3cc(Cl)c(F)cc3C(C)(C)O)n2)c(OC)cc1N1CC[C@@H](N(C)C)C1` has an inhibition of 17% (enzyme activity, inhibitor; 1 µM).
